Test results taken from ChEMBL document CHEMBL1140697, “Synthesis and evaluation in monkey of two sensitive 11C-labeled aryloxyanilide ligands for imaging brain peripheral benzodiazepine receptors in vivo” (J Med Chem, 2008).
Values belong to the compound of their own block, whether it stands above or below them.

How the values were obtained:
[1] = biological target: Sodium-dependent serotonin transporter (Homo sapiens) (UniProt P31645); assay: Binding affinity to SERT receptor at 10 uM; settings: tested as the 11C-labelled form
Summary of the method: (§1)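 Run through the NIMH Psychoactive Drug Screening Program (PDSP) broad receptor screen. The test ligand was used at 10 µM, and the read-out was percent displacement of the reference radioligand from each site.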

[2] = biological target: Sodium-dependent dopamine transporter (Homo sapiens) (UniProt Q01959); assay: Binding affinity to DAT receptor at 10 uM; settings: tested as the 11C-labelled form; summary of the method: as §1
[3] = biological target: Sodium-dependent noradrenaline transporter (Homo sapiens) (UniProt P23975); assay: Binding affinity to NET receptor at 10 uM; settings: tested as the 11C-labelled form; summary of the method: as §1
[4] = biological target: 5-hydroxytryptamine receptor 1A (Homo sapiens) (UniProt P08908); assay: Binding affinity to 5HT1A at 10 uM; settings: tested as the 11C-labelled form; summary of the method: as §1
[5] = biological target: 5-hydroxytryptamine receptor 1B (Homo sapiens) (UniProt P28222); assay: Binding affinity to 5HT1B at 10 uM; settings: tested as the 11C-labelled form; summary of the method: as §1
[6] = biological target: 5-hydroxytryptamine receptor 1D (Homo sapiens) (UniProt P28221); assay: Binding affinity to 5HT1D at 10 uM; settings: tested as the 11C-labelled form; summary of the method: as §1
[7] = biological target: 5-hydroxytryptamine receptor 1E (Homo sapiens) (UniProt P28566); assay: Binding affinity to 5HT1E at 10 uM; settings: tested as the 11C-labelled form; summary of the method: as §1
[8] = biological target: 5-hydroxytryptamine receptor 2A (Homo sapiens) (UniProt P28223); assay: Binding affinity to 5HT2A at 10 uM; settings: tested as the 11C-labelled form; summary of the method: as §1
[9] = biological target: 5-hydroxytryptamine receptor 2B (Homo sapiens) (UniProt P41595); assay: Binding affinity to 5HT2B at 10 uM; settings: tested as the 11C-labelled form; summary of the method: as §1
[10] = biological target: 5-hydroxytryptamine receptor 2C (Homo sapiens) (UniProt P28335); assay: Binding affinity to 5HT2C at 10 uM; settings: tested as the 11C-labelled form; summary of the method: as §1
[11] = biological target: 5-hydroxytryptamine receptor 3A (Homo sapiens) (UniProt P46098); assay: Binding affinity to 5HT3 at 10 uM; settings: tested as the 11C-labelled form; summary of the method: as §1
[12] = biological target: 5-hydroxytryptamine receptor 5A (Homo sapiens) (UniProt P47898); assay: Binding affinity to 5HT5A at 10 uM; settings: tested as the 11C-labelled form; summary of the method: as §1
[13] = biological target: 5-hydroxytryptamine receptor 6 (Homo sapiens) (UniProt P50406); assay: Binding affinity to 5HT6 at 10 uM; settings: tested as the 11C-labelled form; summary of the method: as §1
[14] = biological target: 5-hydroxytryptamine receptor 7 (Homo sapiens) (UniProt P34969); assay: Binding affinity to 5HT7 at 10 uM; settings: tested as the 11C-labelled form; summary of the method: as §1
[15] = biological target: Alpha-1A adrenergic receptor (Homo sapiens) (UniProt P35348); assay: Binding affinity to adrenergic alpha-1A at 10 uM; settings: tested as the 11C-labelled form; summary of the method: as §1
[16] = biological target: Alpha-1B adrenergic receptor (Homo sapiens) (UniProt P35368); assay: Binding affinity to adrenergic alpha-1B at 10 uM; settings: tested as the 11C-labelled form; summary of the method: as §1
[17] = biological target: Beta-1 adrenergic receptor (Homo sapiens) (UniProt P08588); assay: Binding affinity to adrenergic […] at 10 uM; settings: tested as the 11C-labelled form; summary of the method: as §1
[18] = biological target: Beta-2 adrenergic receptor (Homo sapiens) (UniProt P07550); assay: Binding affinity to adrenergic beta-2 at 10 uM; settings: tested as the 11C-labelled form; summary of the method: as §1
[19] = biological target: Beta-3 adrenergic receptor (Homo sapiens) (UniProt P13945); assay: Binding affinity to adrenergic beta-3 at 10 uM; settings: tested as the 11C-labelled form; summary of the method: as §1
[20] = biological target: D(1A) dopamine receptor (Homo sapiens) (UniProt P21728); assay: Binding affinity to dopamine receptor D1 at 10 uM; settings: tested as the 11C-labelled form; summary of the method: as §1
[21] = biological target: D(2) dopamine receptor (Homo sapiens) (UniProt P14416); assay: Binding affinity to dopamine receptor D2 at 10 uM; settings: tested as the 11C-labelled form; summary of the method: as §1
[22] = biological target: D(3) dopamine receptor (Homo sapiens) (UniProt P35462); assay: Binding affinity to dopamine receptor D3 at 10 uM; settings: tested as the 11C-labelled form; summary of the method: as §1
[23] = biological target: D(4) dopamine receptor (Homo sapiens) (UniProt P21917); assay: Binding affinity to dopamine receptor D4 at 10 uM; settings: tested as the 11C-labelled form; summary of the method: as §1
[24] = biological target: Histamine H1 receptor (Homo sapiens) (UniProt P35367); assay: Binding affinity to histamine H1 receptor at 10 uM; settings: tested as the 11C-labelled form; summary of the method: as §1
[25] = biological target: Histamine H2 receptor (Homo sapiens) (UniProt P25021); assay: Binding affinity to histamine H2 receptor at 10 uM; settings: tested as the 11C-labelled form; summary of the method: as §1
[26] = biological target: Histamine H4 receptor (Homo sapiens) (UniProt Q9H3N8); assay: Binding affinity to histamine H4 receptor at 10 uM; settings: tested as the 11C-labelled form; summary of the method: as §1
[27] = biological target: Histamine H3 receptor (Homo sapiens) (UniProt Q9Y5N1); assay: Binding affinity to histamine H3 receptor at 10 uM; settings: tested as the 11C-labelled form; summary of the method: as §1
[28] = biological target: Muscarinic acetylcholine receptor M2 (Homo sapiens) (UniProt P08172); assay: Binding affinity to muscarinic receptor M2 receptor at 10 uM; settings: tested as the 11C-labelled form; summary of the method: as §1
[29] = biological target: Muscarinic acetylcholine receptor M5 (Homo sapiens) (UniProt P08912); assay: Binding affinity to muscarinic receptor M5 receptor at 10 uM; settings: tested as the 11C-labelled form; summary of the method: as §1
[30] = biological target: Alpha-2A adrenergic receptor (Homo sapiens) (UniProt P08913); assay: Binding affinity to adrenergic alpha-2A at 10 uM; settings: tested as the 11C-labelled form; summary of the method: as §1
[31] = biological target: Alpha-2B adrenergic receptor (Homo sapiens) (UniProt P18089); assay: Binding affinity to adrenergic alpha-2B at 10 uM; settings: tested as the 11C-labelled form; summary of the method: as §1
[32] = biological target: Alpha-2C adrenergic receptor (Homo sapiens) (UniProt P18825); assay: Binding affinity to adrenergic alpha-2C at 10 uM; settings: tested as the 11C-labelled form; summary of the method: as §1
Translocator protein [33] = biological target: Translocator protein (Rattus norvegicus, UniProt P16257); assay: Binding affinity to PBR in Sprague-Dawley rat mitochondrial tissue
[34] = Binding affinity to PBR in rhesus monkey mitochondrial tissue; parameters: species or system Macaca mulatta
Summary of the method: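 Mitochondrial fractions (rat, rhesus monkey or human) were incubated with [³H]PK 11195 (0.38 nM final) and eight test-ligand concentrations for 2 h at 4 °C. Samples were filtered on PEI-presoaked GF/B filters, washed with ice-cold buffer and counted. Nonspecific binding was taken at the top inhibitor level (0.1–0.3 µM). Triplicate curves were run in two independent experiments. IC₅₀ was converted to K_i by Cheng–Prusoff, using K_D from homologous PK 11195 displacement.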

Translocator protein [35] = biological target: Translocator protein (Homo sapiens, UniProt P30536); assay: Binding affinity to PBR in human mitochondrial tissue
[36] = Biodistribution in rhesus monkey plasma free fraction of blood; format: ADME, organism-based, Macaca mulatta
Plasma [37] = assay: Drug level in rhesus monkey plasma; format: ADME, cell-free, Macaca mulatta
[38] = Stability in monkey whole blood >30 mins; format: ADME, tissue-based, Macaca mulatta; settings: rhesus monkey, read-out: Stability
Summary of the method: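 The radioligand was incubated with monkey blood for >30 min. Radioactivity extracted from the plasma was analysed by radio-HPLC to give the percentage of unchanged radioligand, reported as mean ± SD.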

[39] = Stability in sodium phosphate buffer at pH 7.4 after 2.5 hrs; format: physicochemical; settings: read-out: Stability
Summary of the method: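 Radioligand stored in 0.15 M sodium phosphate buffer, pH 7.4, for 2.5 h; radiochemical stability measured by radio-HPLC as percent of radioactivity remaining as unchanged radioligand; n = 4.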

Plasma [40] = assay: Biodistribution in rat plasma at 1.43 mCi, iv after 30 mins; format: ADME, organism-based; settings: in vivo, 0.5 h
Summary of the method: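 Rats received the ¹¹C-radioligand iv with varying carrier mass (µg/kg) and were sampled 30 min later. Plasma and brain homogenate were extracted into acetonitrile and analysed by reverse-phase radio-HPLC (C18; MeOH/H₂O/Et₃N, 1.5 mL/min), reporting % radioactivity as unchanged radioligand. Extraction recovery was recorded. Replicate HPLC analyses were run on one sample per rat.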

Plasma [41] = assay: Drug level in rhesus monkey plasma assessed as cell distribution; format: ADME, cell-free, Macaca mulatta
[42] = Lipophilicity, log D of the compound; format: physicochemical; settings: octanol/water
Summary of the method: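 The ¹¹C-ligand (~300 µCi) in saline with 5% ethanol was mixed with sodium phosphate buffer (0.15 M, pH 7.4). Six 1 mL aliquots were each vortexed 1 min with buffer-pre-equilibrated n-octanol, centrifuged 1 min, and 200 µL of each phase was γ-counted. Aqueous counts were corrected by radio-HPLC for the unchanged fraction. LogD = log(cpm octanol/corrected cpm aqueous); mean ± SD of six determinations.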

Sequence of Translocator protein (Rattus norvegicus, UniProt P16257) (P16257 whole entry, looked up): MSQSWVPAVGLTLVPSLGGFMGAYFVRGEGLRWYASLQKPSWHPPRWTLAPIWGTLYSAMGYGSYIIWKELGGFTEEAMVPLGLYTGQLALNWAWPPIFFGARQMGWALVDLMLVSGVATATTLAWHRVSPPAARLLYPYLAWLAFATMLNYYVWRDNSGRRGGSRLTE
Sequence of Translocator protein (Homo sapiens, UniProt P30536) (P30536 whole entry): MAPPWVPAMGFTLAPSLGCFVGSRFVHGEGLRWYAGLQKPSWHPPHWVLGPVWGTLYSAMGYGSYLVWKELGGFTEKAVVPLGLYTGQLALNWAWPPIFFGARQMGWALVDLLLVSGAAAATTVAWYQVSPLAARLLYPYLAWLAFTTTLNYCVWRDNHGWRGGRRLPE
Sequence of Sodium-dependent serotonin transporter (Homo sapiens) (P31645 whole entry, looked up): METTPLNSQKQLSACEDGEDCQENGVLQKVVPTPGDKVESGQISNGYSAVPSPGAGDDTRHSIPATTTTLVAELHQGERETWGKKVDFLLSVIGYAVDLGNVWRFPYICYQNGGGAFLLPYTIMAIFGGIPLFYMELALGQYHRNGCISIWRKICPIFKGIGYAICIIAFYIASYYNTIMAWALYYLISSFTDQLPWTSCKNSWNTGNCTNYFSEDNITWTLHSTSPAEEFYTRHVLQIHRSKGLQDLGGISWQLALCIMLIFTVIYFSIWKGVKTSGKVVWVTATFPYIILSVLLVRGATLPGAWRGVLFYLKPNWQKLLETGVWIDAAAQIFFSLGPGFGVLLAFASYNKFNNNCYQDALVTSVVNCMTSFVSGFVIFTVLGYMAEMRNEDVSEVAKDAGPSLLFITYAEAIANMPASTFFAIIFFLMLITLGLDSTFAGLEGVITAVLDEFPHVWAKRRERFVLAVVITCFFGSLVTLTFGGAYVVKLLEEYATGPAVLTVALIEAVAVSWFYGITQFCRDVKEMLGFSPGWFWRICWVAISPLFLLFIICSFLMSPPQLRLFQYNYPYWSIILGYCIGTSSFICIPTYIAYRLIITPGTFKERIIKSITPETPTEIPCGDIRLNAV
Sequence of Alpha-2A adrenergic receptor (Homo sapiens) (P08913 whole entry): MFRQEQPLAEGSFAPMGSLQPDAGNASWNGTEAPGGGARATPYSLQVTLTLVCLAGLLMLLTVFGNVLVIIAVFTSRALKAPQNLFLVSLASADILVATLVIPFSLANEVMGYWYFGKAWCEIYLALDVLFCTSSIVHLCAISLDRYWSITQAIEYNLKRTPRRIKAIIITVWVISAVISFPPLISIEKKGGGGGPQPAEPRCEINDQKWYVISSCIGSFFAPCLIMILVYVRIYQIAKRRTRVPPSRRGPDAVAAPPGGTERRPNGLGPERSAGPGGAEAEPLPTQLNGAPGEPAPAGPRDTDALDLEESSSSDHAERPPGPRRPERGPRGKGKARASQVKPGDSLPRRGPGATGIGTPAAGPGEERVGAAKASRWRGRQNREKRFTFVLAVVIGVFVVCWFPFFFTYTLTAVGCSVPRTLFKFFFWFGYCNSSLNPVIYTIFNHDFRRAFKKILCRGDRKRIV
Sequence of 5-hydroxytryptamine receptor 2C (Homo sapiens) (P28335 whole entry): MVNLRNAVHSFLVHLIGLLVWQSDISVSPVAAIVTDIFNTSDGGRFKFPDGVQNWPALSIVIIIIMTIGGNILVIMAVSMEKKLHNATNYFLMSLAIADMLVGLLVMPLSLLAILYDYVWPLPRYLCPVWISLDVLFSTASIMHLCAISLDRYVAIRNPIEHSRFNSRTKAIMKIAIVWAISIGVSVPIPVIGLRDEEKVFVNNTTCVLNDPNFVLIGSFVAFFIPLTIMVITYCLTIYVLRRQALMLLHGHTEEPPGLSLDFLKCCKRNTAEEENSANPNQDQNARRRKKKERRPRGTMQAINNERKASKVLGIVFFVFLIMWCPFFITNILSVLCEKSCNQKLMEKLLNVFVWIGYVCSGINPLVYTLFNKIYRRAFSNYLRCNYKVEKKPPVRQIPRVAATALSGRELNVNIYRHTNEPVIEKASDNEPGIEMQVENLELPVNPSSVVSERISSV
Sequence of Muscarinic acetylcholine receptor M2 (Homo sapiens) (P08172 whole entry): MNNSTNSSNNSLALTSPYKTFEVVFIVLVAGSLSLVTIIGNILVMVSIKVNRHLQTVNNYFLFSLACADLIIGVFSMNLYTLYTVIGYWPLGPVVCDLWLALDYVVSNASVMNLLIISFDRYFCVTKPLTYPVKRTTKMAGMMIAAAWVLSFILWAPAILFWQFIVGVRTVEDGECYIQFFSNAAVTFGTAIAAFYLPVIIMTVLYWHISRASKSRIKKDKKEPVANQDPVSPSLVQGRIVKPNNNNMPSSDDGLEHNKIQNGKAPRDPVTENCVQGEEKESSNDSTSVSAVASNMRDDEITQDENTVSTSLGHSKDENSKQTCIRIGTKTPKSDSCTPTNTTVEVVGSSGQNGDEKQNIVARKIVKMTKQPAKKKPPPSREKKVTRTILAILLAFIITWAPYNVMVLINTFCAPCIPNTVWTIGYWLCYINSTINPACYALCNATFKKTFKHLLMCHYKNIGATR
Sequence of 5-hydroxytryptamine receptor 1B (Homo sapiens) (P28222 whole entry): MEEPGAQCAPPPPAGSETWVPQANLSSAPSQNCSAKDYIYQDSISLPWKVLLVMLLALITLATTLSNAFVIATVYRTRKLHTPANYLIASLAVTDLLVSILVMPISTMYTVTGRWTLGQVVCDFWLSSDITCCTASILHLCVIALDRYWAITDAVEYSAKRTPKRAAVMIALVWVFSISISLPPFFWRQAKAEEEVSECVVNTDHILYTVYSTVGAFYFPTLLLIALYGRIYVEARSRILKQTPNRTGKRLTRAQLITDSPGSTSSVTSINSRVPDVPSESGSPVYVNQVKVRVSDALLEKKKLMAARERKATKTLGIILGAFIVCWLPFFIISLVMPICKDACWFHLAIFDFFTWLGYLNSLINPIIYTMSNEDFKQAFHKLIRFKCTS
Sequence of D(4) dopamine receptor (Homo sapiens) (P21917 whole entry): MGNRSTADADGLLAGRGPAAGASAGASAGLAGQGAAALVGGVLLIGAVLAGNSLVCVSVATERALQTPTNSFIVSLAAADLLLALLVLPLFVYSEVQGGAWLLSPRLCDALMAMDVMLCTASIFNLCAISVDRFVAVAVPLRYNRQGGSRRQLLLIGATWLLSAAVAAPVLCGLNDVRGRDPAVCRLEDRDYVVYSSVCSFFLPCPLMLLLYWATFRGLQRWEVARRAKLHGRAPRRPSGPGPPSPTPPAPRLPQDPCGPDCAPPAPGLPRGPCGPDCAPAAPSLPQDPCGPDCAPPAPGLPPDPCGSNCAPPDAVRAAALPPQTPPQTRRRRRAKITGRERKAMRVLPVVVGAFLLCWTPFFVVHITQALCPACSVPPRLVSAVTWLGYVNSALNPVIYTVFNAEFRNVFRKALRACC
Sequence of Beta-2 adrenergic receptor (Homo sapiens) (P07550 whole entry, looked up): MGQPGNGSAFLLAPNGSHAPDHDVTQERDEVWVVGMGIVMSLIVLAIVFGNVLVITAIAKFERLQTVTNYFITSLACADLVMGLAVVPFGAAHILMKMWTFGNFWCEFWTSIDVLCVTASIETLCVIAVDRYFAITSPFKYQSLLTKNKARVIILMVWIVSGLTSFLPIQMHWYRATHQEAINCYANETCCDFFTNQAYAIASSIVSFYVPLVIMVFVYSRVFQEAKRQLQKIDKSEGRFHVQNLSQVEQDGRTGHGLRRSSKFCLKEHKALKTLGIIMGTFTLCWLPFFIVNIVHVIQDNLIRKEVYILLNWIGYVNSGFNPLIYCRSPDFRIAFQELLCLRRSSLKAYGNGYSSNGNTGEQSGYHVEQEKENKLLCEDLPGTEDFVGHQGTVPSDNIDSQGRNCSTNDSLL
Sequence of Histamine H1 receptor (Homo sapiens) (P35367 whole entry): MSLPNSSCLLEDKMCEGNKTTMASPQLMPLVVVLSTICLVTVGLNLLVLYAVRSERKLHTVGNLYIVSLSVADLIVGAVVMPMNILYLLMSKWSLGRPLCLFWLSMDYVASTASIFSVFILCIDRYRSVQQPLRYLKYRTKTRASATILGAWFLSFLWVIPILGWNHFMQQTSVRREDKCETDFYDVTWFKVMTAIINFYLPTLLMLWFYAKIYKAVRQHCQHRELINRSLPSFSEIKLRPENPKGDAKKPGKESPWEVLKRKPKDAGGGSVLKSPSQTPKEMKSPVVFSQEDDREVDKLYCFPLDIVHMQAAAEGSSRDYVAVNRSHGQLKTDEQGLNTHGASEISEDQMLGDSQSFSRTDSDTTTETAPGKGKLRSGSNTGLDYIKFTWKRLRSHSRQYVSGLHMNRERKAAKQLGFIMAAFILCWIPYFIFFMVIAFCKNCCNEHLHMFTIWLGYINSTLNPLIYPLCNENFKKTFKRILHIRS
Sequence of Alpha-2C adrenergic receptor (Homo sapiens) (P18825 whole entry): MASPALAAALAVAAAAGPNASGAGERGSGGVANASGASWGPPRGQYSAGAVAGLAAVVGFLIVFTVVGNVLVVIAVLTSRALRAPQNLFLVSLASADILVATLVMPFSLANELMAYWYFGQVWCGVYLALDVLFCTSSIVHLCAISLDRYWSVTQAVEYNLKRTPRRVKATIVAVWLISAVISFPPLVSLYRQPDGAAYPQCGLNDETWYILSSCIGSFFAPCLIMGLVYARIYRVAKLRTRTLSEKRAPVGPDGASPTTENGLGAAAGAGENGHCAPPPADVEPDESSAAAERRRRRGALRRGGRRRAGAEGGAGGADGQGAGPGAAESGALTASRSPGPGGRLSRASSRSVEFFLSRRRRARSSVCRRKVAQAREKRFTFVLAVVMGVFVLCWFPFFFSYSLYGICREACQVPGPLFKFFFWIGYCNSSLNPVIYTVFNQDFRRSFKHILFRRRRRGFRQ
Sequence of 5-hydroxytryptamine receptor 5A (Homo sapiens) (P47898 whole entry): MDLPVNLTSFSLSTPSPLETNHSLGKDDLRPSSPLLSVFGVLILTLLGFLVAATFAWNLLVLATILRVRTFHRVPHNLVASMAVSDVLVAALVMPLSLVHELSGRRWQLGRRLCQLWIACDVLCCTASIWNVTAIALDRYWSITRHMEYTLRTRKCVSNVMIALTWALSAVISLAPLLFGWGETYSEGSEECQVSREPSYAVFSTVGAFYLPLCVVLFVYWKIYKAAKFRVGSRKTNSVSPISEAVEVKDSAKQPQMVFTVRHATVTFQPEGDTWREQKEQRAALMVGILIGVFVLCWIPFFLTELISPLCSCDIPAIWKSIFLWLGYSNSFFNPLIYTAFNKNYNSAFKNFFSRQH

Activity [1]: < 50%
Activity [2]: < 50%
Activity [3]: < 50%
Activity [4]: < 50%
Activity [5]: < 50%
Activity [6]: < 50%
Activity [7]: < 50%
Activity [8]: < 50%
Activity [9]: < 50%
Activity [10]: < 50%
Activity [11]: < 50%
Activity [12]: < 50%
Activity [13]: < 50%
Activity [14]: < 50%
Activity [15]: < 50%
Activity [16]: < 50%
Activity [17]: < 50%
Activity [18]: < 50%
Activity [19]: < 50%
Activity [20]: < 50%
Activity [21]: < 50%
Activity [22]: < 50%
Activity [23]: < 50%
Activity [24]: < 50%
Activity [25]: < 50%
Activity [26]: < 50%
Activity [27]: < 50%
Activity [28]: < 50%
Activity [29]: < 50%
Activity [30]: < 50%
Activity [31]: < 50%
Activity [32]: < 50%
Compound: COc1ccccc1CN(C(C)=O)c1cnccc1Oc1ccccc1

Compound: COc1ccc(O[11CH3])c(CN(C(C)=O)c2cc(F)ccc2Oc2ccccc2)c1
Ki (Translocator protein [33]): 0.0726 nM
Ki [34]: 0.23 nM
Ki (Translocator protein [35]): 0.242 nM

fraction unbound [36]: 0.0015
Drug uptake (Plasma [37]): 36.7%
Ki (Translocator protein [33]): 0.0978 nM
Ki [34]: 0.254 nM
Ki (Translocator protein [35]): 1.4 nM
remaining at 0.5 h [38]: 96.5%
remaining at 2.5 h [39]: 99.9%
Drug uptake (Plasma [40]): 3.4%
Drug uptake (Plasma [41]): 63.3%
logD [42]: 3.9
Compound: CC(=O)N(Cc1ccccc1C(=O)O[11CH3])c1ccccc1Oc1ccccc1
